Among the data in ChEMBL document CHEMBL4715695, “Adamantyl-tethered-biphenylic compounds induce apoptosis in cancer cells by targeting Bcl homologs” (Bioorg Med Chem Lett, 2016) are IC50, Activity and inhibition values, retold here.

Data set [1] relates to HepG2. The data set is described as follows: Cytotoxicity against human HepG2 cells assessed as reduction in cell viability measured upto 72 hrs by MTT assay. The format is functional, cell-based. The settings on record: for IC50: HepG2, 72 h. An outline of the steps: (§1)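 HCC cells plated at 2.5 × 10^4/mL in triplicate and exposed to a range of compound concentrations. Proliferation was read by MTT at 24, 48 and 72 h.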
(Tetrazolium dyes change colour on reduction, which living cells bring about.)

The test system of another data set is L02. The data set is described as follows: Cytotoxicity against human L02 cells assessed as reduction in cell viability measured upto 72 hrs by MTT assay. The settings on record: l02, 72 h. The format is cell-based.
The subject of data set [2] is HepG2. The experiment in a line: Induction of cell cycle arrest in human HepG2 cells assessed as increase in accumulation of SubG1 phase incubated for 48 hrs by propidium iodide staining based flow cytometry analysis. It counts as functional. The settings on record: dose 10-40 µM. An outline of the steps: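 HepG2 cells were treated at 0, 10, 20 and 40 µM for 48 h, then ethanol-fixed and stained with propidium iodide. Cell cycle distribution, including the subG1 fraction, was analysed by flow cytometry.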

Data set [3] has as its system HepG2. The data set is described as follows: Induction of apoptosis in human HepG2 cells assessed as upregulation of Bcl-2 expression measured upto 48 hrs by Western blot analysis. The format is functional, cell-based. The settings on record: time hrs <=48, in the assay text read “downregulation” for “upregulation”, TDE = time-dependent effect. In outline: (§2)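 HepG2 cells were exposed to compound and harvested at 0, 12, 18, 24 and 48 h. Bcl-2 and Bcl-xL levels were detected by western blot, with β-actin as loading control.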
On the technique in general: Immunoblotting shows a protein as a band on a membrane.

Data set [4] has as its system HepG2. The experiment in a line: Induction of apoptosis in human HepG2 cells assessed as upregulation of Bcl-xl expression measured upto 48 hrs by Western blot analysis. The format is functional, cell-based. The settings on record: time hrs <=48, in the assay text read “downregulation” for “upregulation”, TDE = time-dependent effect. An outline of the steps:
as §2

Data set [5] deals with MDA-MB-231. The data set is described as follows: Induction of apoptosis in human MBA-MB-231 cells assessed as upregulation of Bcl-2 expression measured upto 48 hrs by Western blot analysis. It counts as functional, cell-based. The settings on record: time hrs <=48, TDE = time-dependent effect, in the assay text read “downregulation” for “upregulation”. An outline of the steps:
(§3)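 Bcl-2 and Bcl-xL levels in MDA-MB-231 cells after compound treatment were assessed by western blot, with β-actin as loading control.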

In data set [6] the test system is MDA-MB-231. The data set is described as follows: Induction of apoptosis in human MBA-MB-231 cells assessed as upregulation of Bcl-xl expression measured upto 48 hrs by Western blot analysis. It counts as functional, cell-based. The settings on record: time hrs <=48, in the assay text read “downregulation” for “upregulation”. In outline: as §3
Data set [7] deals with HepG2. The data set is described as follows: Antiproliferative activity in human HepG2 cells transfected with Bcl2 siRNA assessed as reduction in cell growth at 10 to 50 uM incubated for 24 hrs by MTT assay. The settings on record: dose 10-50 µM. The format is functional, cell-based. An outline of the steps:
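HepG2 cells were transfected with Bcl-2 siRNA, with control siRNA-transfected cells as the comparator. Cells were then exposed to graded compound doses, and proliferation was measured by MTT.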

For data set [8], the system named is HepG2. The data set is described as follows: Induction of apoptosis in human HepG2 cells assessed as increase in pro-caspase 3 activation measured upto 48 hrs by Western blot analysis. The settings on record: time hrs <=48, TDE = time-dependent effect. The format is functional, cell-based. An outline of the steps:
(§4)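 Lysates of compound-treated HepG2 cells were immunoblotted for procaspase-3, PARP, survivin and cyclin D1. Full-length PARP is 116 kDa; cleavage yields 85 and 24 kDa fragments.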

The test system of data set [9] is HepG2. The data set is described as follows: Induction of apoptosis in human HepG2 cells assessed as decrease in full length PARP measured upto 48 hrs by Western blot analysis. It counts as functional, cell-based. The settings on record: time hrs <=48, TDE = time-dependent effect. An outline of the steps:
as §4

Data set [10] concerns HepG2. The data set is described as follows: Induction of apoptosis in human HepG2 cells assessed as increase in PARP cleavage measured upto 48 hrs by Western blot analysis. The format is functional, cell-based. The settings on record: time hrs <=48, TDE = time-dependent effect. In outline:
as §4

The subject of data set [11] is HepG2. The experiment in a line: Induction of apoptosis in human HepG2 cells assessed as decrease in survivin measured upto 48 hrs by Western blot analysis. The format is functional, cell-based. The settings on record: time hrs <=48. An outline of the steps:
as §4

Data set [12] has as its system HepG2. The experiment in a line: Induction of apoptosis in human HepG2 cells assessed as decrease in cyclin-D1 measured upto 48 hrs by Western blot analysis. The format is functional, cell-based. The settings on record: time hrs <=48. An outline of the steps:
as §4

Another data set has as its system Huh-7. The data set is described as follows: Cytotoxicity against human HuH-7 cells assessed as reduction in cell viability measured upto 72 hrs by MTT assay. The format is functional, cell-based. The settings on record: dose 10-50 µM, time hrs <=72. An outline of the steps: as §1
Another data set deals with Hep 3B2. The experiment in a line: Cytotoxicity against human Hep3B cells assessed as reduction in cell viability measured upto 72 hrs by MTT assay. It counts as functional, cell-based. The settings on record: dose 10-50 µM, time hrs <=72. In outline: as §1

Calls of active or inactive are those of the source. The calls are words filed in the database; no cut-off is given here. Where only a bound is given, the exact number is not on record here.

The term IC50 denotes the concentration that inhibits the measured activity by half. Regarding `COc1ccc(-c2ccccc2C#N)cc1C12CC3CC(CC(C3)C1)C2`, the IC50 in the data set on HepG2 [1] is over 50 µM. Further, in the data set with L02, the Activity entry was “Non-Toxic”.

For `COc1ccc(-c2ccccc2C)cc1C12CC3CC(CC(C3)C1)C2`, the IC50 in the data set on HepG2 [1] is 49.1 µM. Besides, the Activity entry with L02 is “Non-Toxic”.

With `COc1ccc(-c2ccccc2)cc1C12CC3CC(CC(C3)C1)C2`, the IC50 in the data set on HepG2 [1] is over 50 µM. The Activity result in the data set with L02 is “Non-Toxic”.

In the case of `COc1ccc(-c2c(F)cc(F)c(OC)c2F)cc1C12CC3CC(CC(C3)C1)C2`, the IC50 with HepG2 [1] is over 50 µM. Also, the Activity entry in the data set on L02 is recorded as “Non-Toxic”.

On to `COc1cccc(-c2ccc(OC)c(C34CC5CC(CC(C5)C3)C4)c2)c1`, for which the IC50 in the data set with HepG2 [1] is over 50 µM. Further, the Activity result in the data set with L02 was “Non-Toxic”.

Turning to `COc1ccc(-c2cccc(Cl)c2)cc1C12CC3CC(CC(C3)C1)C2`, the Activity result in the data set with L02 was “Non-Toxic”.

In the case of `COc1ccc(-c2cccc3ccccc23)cc1C12CC3CC(CC(C3)C1)C2`, the IC50 with HepG2 [1] came to 46.2 µM. Also, the Activity result in the data set on L02 was “Non-Toxic”.

Consider `COc1ccc(C2=Cc3ccccc3C2)cc1C12CC3CC(CC(C3)C1)C2`, for which the half-inhibitory concentration (IC50) in the data set on HepG2 [1] came to 6.9 µM. In the data set on L02, the Activity result is “Toxic”.

In the case of `COc1ccc(-c2ccc(C(=O)N3CCCCC3)cc2)cc1C12CC3CC(CC(C3)C1)C2`, the half-inhibitory concentration (IC50) with HepG2 [1] is over 50 µM. Also, in the data set with L02, the Activity entry is on record as “Non-Toxic”.

Turning to `COc1ccc(-c2cccc(O)c2)cc1C12CC3CC(CC(C3)C1)C2`, the concentration for half-maximal inhibition (IC50) in the data set with HepG2 [1] was determined as 26.1 µM. Further, the Activity result in the data set on L02 was “Non-Toxic”; with HepG2 [2], “Dose-dependent effect”; in the data set on HepG2 [3], “Tde”; in the data set on HepG2 [4], “Tde”; in the data set with MDA-MB-231 [5], “Tde”; in the data set with HepG2 [8], “Tde”. The Activity entry in the data set on HepG2 [9] and in the data set with HepG2 [10] was “Tde” each time. Also, the outcome in the data set on MDA-MB-231 [6], in the data set with HepG2 [11] and in the data set on HepG2 [12] was Active. Also, the inhibition entry in the data set on HepG2 [7] was “inactive”.

As to `CC1(C)CCC(c2ccc(Cl)cc2)=C(CN2CCN(c3ccc(C(=O)NS(=O)(=O)c4ccc(N[C@H](CCN5CCOCC5)CSc5ccccc5)c(S(=O)(=O)C(F)(F)F)c4)cc3)CC2)C1`, the Activity entry in the data set on HepG2 [1] (time hrs <=72), in the data set with Huh-7 and in the data set on Hep 3B2 was “Dose-dependent effect” in each case.

On to `COc1ccc(-c2ccc(C(F)(F)F)cc2)cc1C12CC3CC(CC(C3)C1)C2`, for which the IC50 in the data set with HepG2 [1] is over 50 µM. Also, the Activity entry in the data set with L02 is “Non-Toxic”.

For the molecule `COc1ccc(-c2ccccc2F)cc1C12CC3CC(CC(C3)C1)C2`, the IC50 in the data set on HepG2 [1] was over 50 µM. Further, in the data set on L02, the Activity entry is on record as “Non-Toxic”.

With `COc1ccc(-c2ccc(Cl)c(C(F)(F)F)c2)cc1C12CC3CC(CC(C3)C1)C2`, in the data set with HepG2 [1], the IC50 is over 50 µM. The Activity entry with L02 is on record as “Non-Toxic”.

For the molecule `COc1ccc(-c2ccccc2Cl)cc1C12CC3CC(CC(C3)C1)C2`, in the data set on HepG2 [1], the IC50 is 21.9 µM. For the same molecule, the Activity result in the data set on L02 is given as “Toxic”.
